Source: PubChem BioAssay (several laboratories)
In the library only some 2.1% were active in any assay of this set; here they are far more common.
MC4R barr agon = MC4R agonists recruiting beta-arrestin, primary screen, cell-based, luminescence, agonist arm of biased-ligand search. Melanocortin receptor 4 (Homo sapiens), P32245. U2OS MC4R beta-arrestin complementation; percent of melanotan II response, DMSO zero. activation, % at 8.9 µM. hit rate 0.98% among 360,000;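 active means activation above a per-plate cutoff, the mean activation of sample wells on that plate plus 3 SD, cut at about 8% in these data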
TLR9-MyD88 block = inhibitors of TLR9-MyD88 association in cells, primary screen, cell-based, CHO, BLA complementation, fluorescence. Toll-like receptor 9 (Homo sapiens) + Myeloid differentiation primary response protein …. CCF4 FRET ratio. inhibition, % at 4.98 µM. hit rate 0.21% among 340,000;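 active means inhibition above the mean over all tested compounds plus 3 SD, cut at about 21% in these data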;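 further: 0% = DMSO only wells and 100% = clavulanate BLA inhibitor control wells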
MC4R antagonist = MC4R antagonists of cAMP signaling, primary screen, cell-based, TR-FRET, antagonist arm of biased-ligand search. Melanocortin receptor 4 (Homo sapiens), P32245. MC4R-expressing cells, MTII-stimulated cAMP, LANCE TR-FRET. inhibition, % at 6.5 µM. hit rate 0.48% among 360,000. AID 540295, 2011;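 active means inhibition above its plate's cutoff, the mean of tested wells on that plate plus 3 SD, cut at about 29% in these data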;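 further: 0% = Melanotan II alone and 100% = Melanotan II plus saturating MCL0020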
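Assay system: U2OS cells stably expressing human melanocortin 4 receptor (MC4R) / Dosing: 6.5 µM / Timing: compound 30 min, challenge 1 h, detection 1 h / Measured by: Eu-cAMP/anti-cAMP TR-FRET, emission 671 nm / Replicates: singlicate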
NOD2 RIPK2 PPI = NOD2-RIPK2 binding disruptors in cells, primary screen, fluorescence, CHO cells, BLA complementation; hit rate 0.38% among 360,000; CCF4 ratio; Receptor-interacting serine/threonine-protein kinase 2 (Homo sapiens), O43353; inhibition, % at 4.98 µM; in the data active means inhibition above about 21%;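 further: 0% = vehicle only and 100% = reference blocker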
MIN6 prolif-1 = inducers of MIN6 beta-cell proliferation, primary screen, ATP luminescence, uHTS. MIN6 cells proliferation, ATPlite luminescence, 48 h; cells starved in 0.2% serum; 100% = growth in 10% serum. proliferation, % at 10 µM. hit rate 0.29% among 330,000. AID 2380, 2010;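 active means compounds whose signal lies at least 3.5 SD above the mean of all wells on their plate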;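 further: 0% = DMSO-treated cells in low-serum medium and 100% = 10% serum control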
TLR4-MyD88 BLA = inhibitors of TLR4-MyD88 association in cells, primary screen, cell-based, HeLa CL3-4, BLA complementation, FRET ratio. Toll-like receptor 4 (Homo sapiens) + Myeloid differentiation primary response protein …. HeLa CL3-4 TLR4/MyD88 BLA complementation. inhibition, % at 8.4 µM. hit rate 0.18% among 200,000. AID 861, 2007; in the data active means inhibition above about 25%;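 further: 0% = vehicle and 100% = reference inhibitor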
Target sequence (O00206 whole entry, looked up): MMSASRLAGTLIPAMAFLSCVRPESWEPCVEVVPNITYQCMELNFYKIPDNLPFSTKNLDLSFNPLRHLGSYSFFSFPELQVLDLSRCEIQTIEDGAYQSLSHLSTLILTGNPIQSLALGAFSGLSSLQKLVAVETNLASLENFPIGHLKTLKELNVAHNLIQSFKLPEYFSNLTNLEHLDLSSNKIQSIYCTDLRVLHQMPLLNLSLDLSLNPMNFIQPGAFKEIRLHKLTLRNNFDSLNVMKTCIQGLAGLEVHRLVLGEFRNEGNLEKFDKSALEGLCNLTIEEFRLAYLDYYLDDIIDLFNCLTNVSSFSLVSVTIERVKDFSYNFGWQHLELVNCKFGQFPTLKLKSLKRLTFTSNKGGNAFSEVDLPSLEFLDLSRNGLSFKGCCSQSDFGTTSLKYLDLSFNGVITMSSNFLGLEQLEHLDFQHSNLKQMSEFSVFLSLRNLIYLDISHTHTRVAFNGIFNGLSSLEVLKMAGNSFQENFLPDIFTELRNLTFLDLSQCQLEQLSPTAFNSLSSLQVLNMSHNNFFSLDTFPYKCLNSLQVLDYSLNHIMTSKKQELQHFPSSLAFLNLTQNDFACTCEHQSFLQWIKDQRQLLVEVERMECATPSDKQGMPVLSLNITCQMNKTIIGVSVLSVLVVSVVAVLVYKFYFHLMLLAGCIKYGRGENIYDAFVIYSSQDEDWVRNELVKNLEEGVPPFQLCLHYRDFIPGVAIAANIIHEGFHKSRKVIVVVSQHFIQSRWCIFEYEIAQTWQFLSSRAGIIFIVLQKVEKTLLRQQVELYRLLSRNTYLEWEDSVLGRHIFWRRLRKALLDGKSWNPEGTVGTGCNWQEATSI
Target sequence (Q99836 whole entry, looked up): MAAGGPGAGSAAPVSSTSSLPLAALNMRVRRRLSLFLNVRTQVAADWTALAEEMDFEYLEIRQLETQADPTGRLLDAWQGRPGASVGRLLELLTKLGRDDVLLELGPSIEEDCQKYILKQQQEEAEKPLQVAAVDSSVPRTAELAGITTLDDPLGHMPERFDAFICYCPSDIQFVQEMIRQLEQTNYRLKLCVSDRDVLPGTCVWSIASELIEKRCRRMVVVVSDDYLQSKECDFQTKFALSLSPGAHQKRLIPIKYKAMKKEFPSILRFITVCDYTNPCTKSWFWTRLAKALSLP
MIN6 prolif-2 = inducers of beta-cell proliferation in MIN6, confirmation, MIN6 cells, mouse; proliferation increase, % at 50 µM; 920 tested, under 10 active; ATPlite luminescence, 48 h; cells kept in 0.2% serum; scaled between 0.2% and 10% serum; AID 463095, 2010; shares compounds with MIN6 prolif-1;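 active means proliferation increase above 40% at any of the four tested concentrations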
MC4R barr ag = MC4R beta-arrestin agonists, retest, confirmation, cell-based, luminescence, U2OS; shares compounds with MC4R barr agon; U2OS MC4R beta-arrestin recruitment; scaled DMSO 0%, Melanotan II 100%; activation, % at 8.9 µM; hit rate 31% among 2,400; AID 602192, 2012;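 active means mean activation across replicates above the hit cutoff set in the earlier primary screen, cut at about 8% in these data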
MOR DOR agonist = agonists of MOR-DOR heterodimerization, counter-screen for MC4R biased agonist project, cell-based, luminescence. hit rate 5.8% among 2,400. activation, % at 9.2 µM. shares compounds with MC4R barr agon. U2OS PathHunter beta-arrestin, beta-gal luminescence; percent of deltorphin B response, DMSO zero;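 active means mean activation across replicates exceeds the hit threshold derived in the earlier primary screen, cut at about 18% in these data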;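 further: 100% = deltorphin B at 0.9 µM final and 0% = DMSO alone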
* hit, by the source's call; . = not tested or not shown.

SMILES | MC4R barr agon | TLR9-MyD88 block | MC4R antagonist | NOD2 RIPK2 PPI | MIN6 prolif-1 | TLR4-MyD88 BLA | MIN6 prolif-2 | others
COC(=O)c1cnc(N2CCOCC2)nc1C(F)(F)F | 1 | 8 | 2 | -7 | 6.3* | . | 0
COc1ccccc1C(C)NCC(=O)Nc1ccccc1C(F)(F)F (centres undefined) | 1 | -1 | 2 | -4 | 5.3* | -10 | -6
COC1=CC(=O)OC12CCCCC2 | 0 | -6 | 3 | 6 | 8.2* | 3 | 1
CC1CC(C)CN(C(=O)c2ccc(S(=O)(=O)N3CC(C)CC(C)C3)cc2)C1 (centres undefined) | 0 | 8 | 8 | 6 | -1 | . | .
COc1ccc(NC(=O)CN(C)C(=O)CN2C(=O)NC3(CCCC3)C2=O)cc1 | 1 | 4 | 0 | -7 | 16* | . | -2
Cc1ccc(C)c(N(C(=O)c2ccco2)C(C(=O)NC2CCCC2)c2ccco2)c1 (centres undefined) | -2 | -3 | 3 | -7 | 5.7* | . | -6
COc1ccccc1CNC(=O)c1cn(C)c2ccc(S(=O)(=O)N3CCCC3)cc2c1=O | 1 | -18 | 6 | -6 | -4 | -10 | .
Cc1csc(NC(=O)C2CC(=O)N(c3ccc(C)c(C)c3)C2)n1 (centres undefined) | -2 | -1 | 1 | -2 | -3 | . | .
Cc1ccc(-c2csc(NC(=O)C3=NN(c4ccccc4)C(=O)CC3)n2)cc1 | -1 | 1 | 5 | -7 | -6 | 8 | .
CC(=O)c1ccc(Nc2nc(C(N)Cc3ccc(C(F)(F)F)cc3)cs2)cc1 (centres undefined) | 7 | . | 9 | 12 | . | . | .
Cc1ccc2oc(-c3ccc(NC(=O)c4ccc5c(c4)OCO5)cc3)nc2c1 | 0 | 6 | 6 | -11 | -1 | 3 | .
O=C(Nc1cccc(S(=O)(=O)N2CCOCC2)c1)c1cnccn1 | -2 | -10 | 10 | -5 | 5 | -3 | .
CCOC(=O)[C@]12CCCC=C1N(Cc1ccc(Cl)cc1Cl)C(=O)[C@H](CC(=O)N1CCOCC1)C2 | . | . | . | 0 | . | . | .
CN(Cc1ccc(Cl)c(Cl)c1)C(=O)C1CC(=O)N(c2ccc3c(c2)OCCO3)C1 (centres undefined) | 0 | -3 | -1 | -6 | . | . | .
Cc1cc(C)c(C#N)c(SCc2ccc(C#N)cc2)n1 | 0 | -9 | 1 | 5 | 12* | -18 | -2
O=c1cc(C(F)(F)F)[nH]c2ccc(C(F)(F)F)cc12 | 7 | -9 | 14 | 12 | -4 | . | .
Nn1c(COc2ccc(Cl)cc2)nc2ccccc2c1=O | 1 | -4 | -6 | 8 | -3 | -7 | .
Cc1nnc2ccc(-c3ccc(NC(=O)c4ccc(Cl)nc4)cc3)nn12 | . | . | . | . | 8.5* | 15 | -1
COc1ccc(N2CCN(C(=O)COc3ccc(S(=O)(=O)N4CCOCC4)cc3C)CC2)cc1 | 1 | -5 | 1 | 4 | 0.0* | . | 5
CCOC(=O)c1sc(NC(NC(=O)c2ccco2)(C(=O)OC)C(F)(F)F)nc1C (centres undefined) | -1 | -7 | 3 | -1 | 7.6* | -11 | -2
O=C(NCC1CCCO1)c1ccccc1OCc1ccc(Cl)cc1 (centres undefined) | -2 | 4 | 5 | -4 | 15* | . | -4
C#CCCCCCCCCC(=O)NCCCC | 1 | 2 | 20 | 2 | -1 | -1 | .
COCCCn1c(=O)/c(=C\c2ccc(OC(F)F)c(OC)c2)s/c1=C(/C#N)C(N)=O | 12* | 6 | -4 | -3 | 9.0* | . | -1 | MC4R barr ag=6;MOR DOR agonist=15
O=P(O)(CCCP(=O)(O)CCc1ccccc1)CCc1ccccc1 | -1 | 1 | 7 | -5 | 8.8* | . | -4
CC(C)(C)C(=O)N/C(N)=N/c1nc2ccccc2o1 | 3 | 3 | 3 | -19 | -2 | . | .
SMILES | MC4R barr agon | TLR9-MyD88 block | MC4R antagonist | NOD2 RIPK2 PPI | MIN6 prolif-1 | TLR4-MyD88 BLA | MIN6 prolif-2 | others
COC(=O)C1=C(C)N(Cc2ccccc2)C(=O)N[C@H]1c1cccc(C(F)(F)F)c1 | 0 | -4 | 0 | -5 | -4 | . | .
CCOc1ccc(-c2nnc3ccc(SCC(=O)N4CCCCC4)nn23)cc1 | -2 | -5 | 0 | -9 | 12* | . | 5
CC(=O)Nc1ccc(CN2CCCCCC2)cc1 | -1 | 4 | 2 | 7 | 5.5* | . | 2
c1cncc(CNc2ncnc3ccc(-c4ccoc4)cc23)c1 | 1 | -5 | 3 | -1 | 16* | . | 1
CCOC(=O)c1c(NC(=O)C(C)N2CCN(S(=O)(=O)c3cccs3)CC2)sc2c1CCC(C)C2 (centres undefined) | -1 | 2 | 7 | -9 | 5.5* | -5 | -1
Cc1cc(C(=O)OCc2nc3ccccc3s2)c(C)o1 | 3 | -6 | 7 | -7 | 8.7* | -6 | -4
COc1ccc(NC(=O)Nc2ccccc2C)c(OC)c1 | -1 | 0 | 4 | -5 | -1 | 14 | .
